# Experimental data reported in ChEMBL document CHEMBL4715736, “Identification of anticancer agents based on the thieno[2,3-b]pyridine and 1H-pyrazole molecular scaffolds” (2016).
# System: Malme-3M
# Assay: Growth inhibition of human Malme-3M cells incubated for 48 hrs by sulforhodamine B assay
# Assay type: functional
# Details: not given
# Summary of the method: (§1)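 NCI60 panel at the NCI Developmental Therapeutics Program. Only compounds active in the 10 µM screen went to dose-response testing. GI50, the concentration giving 50% of maximal inhibition of proliferation, and TGI, the concentration giving total growth inhibition, were derived from the dose-response curves.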
Compound,GI50,LC50,TGI
COc1cccc(NC(=O)c2sc3nc4c(cc3c2N)CN(Cc2ccccc2)CC4)c1,1.43 µM,> 100 µM,16.6 µM

# System: LOX IMVI
# Assay: Growth inhibition of human LOX IMVI cells assessed as cell growth at 0.01 uM incubated for 48 hrs by sulforhodamine B assay relative to control
# Assay type: functional
# Details: read-out: Activity
row,Compound,growth at 0.01 µM
1,COc1cccc(NC(=O)c2sc3nc4c(cc3c2N)CN(Cc2ccccc2)CC4)c1,97%

# System: 786-0
# Assay: Growth inhibition of human 786-0 cells assessed as cell growth at 0.01 uM incubated for 48 hrs by sulforhodamine B assay relative to control
# Assay type: functional
# Details: read-out: Activity
# Summary of the method: (§2)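 NCI Developmental Therapeutics Program NCI60 panel. Compounds that were active in the 10 µM one-dose screen went on to dose–response testing. Growth at each concentration is expressed relative to untreated control (100%). GI50 (concentration giving 50% of maximal inhibition of proliferation) and TGI (concentration giving total growth inhibition) were derived from the curves.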
row,Compound,growth at 0.01 µM
1,COc1cccc(NC(=O)c2sc3nc4c(cc3c2N)CN(Cc2ccccc2)CC4)c1,90%

# System: NCI-H460
# Assay: Growth inhibition of human NCI-H460 cells incubated for 48 hrs by sulforhodamine B assay
# Assay type: functional
# Details: not given
# Summary of the method: as §1
Compound,GI50,LC50,TGI
COc1cccc(NC(=O)c2sc3nc4c(cc3c2N)CN(Cc2ccccc2)CC4)c1,4.18 µM,> 100 µM,30.9 µM

# System: OVCAR-5
# Assay: Growth inhibition of human OVCAR-5 cells assessed as cell growth at 0.01 uM incubated for 48 hrs by sulforhodamine B assay relative to control
# Assay type: functional
# Details: read-out: Activity
row,Compound,growth at 0.01 µM
1,COc1cccc(NC(=O)c2sc3nc4c(cc3c2N)CN(Cc2ccccc2)CC4)c1,91%

# System: CAKI-1
# Assay: Growth inhibition of human CAKI-1 cells assessed as cell growth at 0.1 uM incubated for 48 hrs by sulforhodamine B assay relative to control
# Assay type: functional
# Details: read-out: Activity
# Summary of the method: as §2
row,Compound,growth at 0.1 µM
1,COc1cccc(NC(=O)c2sc3nc4c(cc3c2N)CN(Cc2ccccc2)CC4)c1,91%

# System: SW-620
# Assay: Growth inhibition of human SW-620 cells assessed as cell growth at 0.01 uM incubated for 48 hrs by sulforhodamine B assay relative to control
# Assay type: functional
# Details: read-out: Activity
row,Compound,growth at 0.01 µM
1,COc1cccc(NC(=O)c2sc3nc4c(cc3c2N)CN(Cc2ccccc2)CC4)c1,100%

# System: SF-268
# Assay: Growth inhibition of human SF-268 cells assessed as cell growth at 0.1 uM incubated for 48 hrs by sulforhodamine B assay relative to control
# Assay type: functional
# Details: read-out: Activity
row,Compound,growth at 0.1 µM
1,COc1cccc(NC(=O)c2sc3nc4c(cc3c2N)CN(Cc2ccccc2)CC4)c1,100%

# System: NCI/ADR-RES
# Assay: Growth inhibition of human NCI/ADR-RES cells assessed as cell growth at 0.1 uM incubated for 48 hrs by sulforhodamine B assay relative to control
# Assay type: functional
# Details: read-out: Activity
row,Compound,growth at 0.1 µM
1,COc1cccc(NC(=O)c2sc3nc4c(cc3c2N)CN(Cc2ccccc2)CC4)c1,97%

# System: U-251
# Assay: Growth inhibition of human U-251 cells assessed as cell growth at 1 uM incubated for 48 hrs by sulforhodamine B assay relative to control
# Assay type: functional
# Details: read-out: Activity
row,Compound,growth at 1 µM
1,COc1cccc(NC(=O)c2sc3nc4c(cc3c2N)CN(Cc2ccccc2)CC4)c1,72%

# System: M14
# Assay: Growth inhibition of human M14 cells assessed as cell growth at 0.1 uM incubated for 48 hrs by sulforhodamine B assay relative to control
# Assay type: functional
# Details: read-out: Activity
row,Compound,growth at 0.1 µM
1,COc1cccc(NC(=O)c2sc3nc4c(cc3c2N)CN(Cc2ccccc2)CC4)c1,95%

# System: OVCAR-5
# Assay: Growth inhibition of human OVCAR-5 cells assessed as cell growth at 100 uM incubated for 48 hrs by sulforhodamine B assay relative to control
# Assay type: functional
# Details: read-out: Activity
row,Compound,growth at 100 µM
1,COc1cccc(NC(=O)c2sc3nc4c(cc3c2N)CN(Cc2ccccc2)CC4)c1,34%

# System: CAKI-1
# Assay: Growth inhibition of human CAKI-1 cells assessed as cell growth at 0.01 uM incubated for 48 hrs by sulforhodamine B assay relative to control
# Assay type: functional
# Details: read-out: Activity
# Summary of the method: as §2
row,Compound,growth at 0.01 µM
1,COc1cccc(NC(=O)c2sc3nc4c(cc3c2N)CN(Cc2ccccc2)CC4)c1,87%

# System: U-251
# Assay: Growth inhibition of human U-251 cells incubated for 48 hrs by sulforhodamine B assay
# Assay type: functional
# Details: not given
# Summary of the method: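 NCI DTP 60-line human tumour panel. Dose-response curves were run only for ligands active in the initial 10 µM screen. GI50 (concentration giving 50% of maximal inhibition of proliferation) and TGI (concentration giving total growth inhibition) were derived from these curves.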
Compound,GI50,LC50 (concentration killing 50% of cells),TGI
COc1cccc(NC(=O)c2sc3nc4c(cc3c2N)CN(Cc2ccccc2)CC4)c1,2.74 µM,88.7 µM,19.2 µM

# System: SN12C
# Assay: Growth inhibition of human SN12C cells assessed as cell growth at 100 uM incubated for 48 hrs by sulforhodamine B assay relative to control
# Assay type: functional
# Details: read-out: Activity
row,Compound,growth at 100 µM
1,COc1cccc(NC(=O)c2sc3nc4c(cc3c2N)CN(Cc2ccccc2)CC4)c1,16%

# System: Malme-3M
# Assay: Growth inhibition of human Malme-3M cells assessed as cell growth at 0.1 uM incubated for 48 hrs by sulforhodamine B assay relative to control
# Assay type: functional
# Details: read-out: Activity
row,Compound,growth at 0.1 µM
1,COc1cccc(NC(=O)c2sc3nc4c(cc3c2N)CN(Cc2ccccc2)CC4)c1,89%

# System: HOP-92
# Assay: Growth inhibition of human HOP-92 cells incubated for 48 hrs by sulforhodamine B assay
# Assay type: functional
# Details: not given
# Summary of the method: as §1
Compound,GI50,LC50 (concentration killing 50% of the starting cells),TGI
COc1cccc(NC(=O)c2sc3nc4c(cc3c2N)CN(Cc2ccccc2)CC4)c1,2.21 µM,> 100 µM,24.1 µM

# System: SF-539
# Assay: Growth inhibition of human SF-539 cells assessed as cell growth at 0.1 uM incubated for 48 hrs by sulforhodamine B assay relative to control
# Assay type: functional
# Details: read-out: Activity
row,Compound,growth at 0.1 µM
1,COc1cccc(NC(=O)c2sc3nc4c(cc3c2N)CN(Cc2ccccc2)CC4)c1,92%

# System: HCC 2998
# Assay: Growth inhibition of human HCC 2998 cells incubated for 48 hrs by sulforhodamine B assay
# Assay type: functional
# Details: not given
Compound,GI50,TGI
COc1cccc(NC(=O)c2sc3nc4c(cc3c2N)CN(Cc2ccccc2)CC4)c1,9.13 µM,> 100 µM

# Same assay, conditions: read-out: LC50 (the source's name)
row,Compound,CC50
1,COc1cccc(NC(=O)c2sc3nc4c(cc3c2N)CN(Cc2ccccc2)CC4)c1,> 100 µM

# System: NCI-H460
# Assay: Growth inhibition of human NCI-H460 cells assessed as cell growth at 0.01 uM incubated for 48 hrs by sulforhodamine B assay relative to control
# Assay type: functional
# Details: read-out: Activity
row,Compound,growth at 0.01 µM
1,COc1cccc(NC(=O)c2sc3nc4c(cc3c2N)CN(Cc2ccccc2)CC4)c1,101%

# System: NCI-H322M
# Assay: Growth inhibition of human NCI-H322M cells assessed as cell growth at 0.01 uM incubated for 48 hrs by sulforhodamine B assay relative to control
# Assay type: functional
# Details: read-out: Activity
row,Compound,growth at 0.01 µM
1,COc1cccc(NC(=O)c2sc3nc4c(cc3c2N)CN(Cc2ccccc2)CC4)c1,101%

# System: TK-10
# Assay: Growth inhibition of human TK-10 cells assessed as cell growth at 100 uM incubated for 48 hrs by sulforhodamine B assay relative to control
# Assay type: functional
# Details: read-out: Activity
row,Compound,growth at 100 µM
1,COc1cccc(NC(=O)c2sc3nc4c(cc3c2N)CN(Cc2ccccc2)CC4)c1,-55%

# System: DU-145
# Assay: Growth inhibition of human DU-145 cells assessed as cell growth at 0.1 uM incubated for 48 hrs by sulforhodamine B assay relative to control
# Assay type: functional
# Details: read-out: Activity
# Summary of the method: as §2
row,Compound,growth at 0.1 µM
1,COc1cccc(NC(=O)c2sc3nc4c(cc3c2N)CN(Cc2ccccc2)CC4)c1,104%

# System: SNB-19
# Assay: Growth inhibition of human SNB-19 cells assessed as cell growth at 0.01 uM incubated for 48 hrs by sulforhodamine B assay relative to control
# Assay type: functional
# Details: read-out: Activity
row,Compound,growth at 0.01 µM
1,COc1cccc(NC(=O)c2sc3nc4c(cc3c2N)CN(Cc2ccccc2)CC4)c1,98%

# System: K562
# Assay: Growth inhibition of human K562 cells assessed as cell growth at 1 uM incubated for 48 hrs by sulforhodamine B assay relative to control
# Assay type: functional
# Details: read-out: Activity
row,Compound,growth at 1 µM
1,COc1cccc(NC(=O)c2sc3nc4c(cc3c2N)CN(Cc2ccccc2)CC4)c1,31%

# System: 786-0
# Assay: Growth inhibition of human 786-0 cells assessed as cell growth at 0.1 uM incubated for 48 hrs by sulforhodamine B assay relative to control
# Assay type: functional
# Details: read-out: Activity
# Summary of the method: as §2
row,Compound,growth at 0.1 µM
1,COc1cccc(NC(=O)c2sc3nc4c(cc3c2N)CN(Cc2ccccc2)CC4)c1,93%

# System: SK-OV-3
# Assay: Growth inhibition of human SK-OV-3 cells assessed as cell growth at 0.01 uM incubated for 48 hrs by sulforhodamine B assay relative to control
# Assay type: functional
# Details: read-out: Activity
row,Compound,growth at 0.01 µM
1,COc1cccc(NC(=O)c2sc3nc4c(cc3c2N)CN(Cc2ccccc2)CC4)c1,92%

# System: UO-31
# Assay: Growth inhibition of human UO-31 cells assessed as cell growth at 1 uM incubated for 48 hrs by sulforhodamine B assay relative to control
# Assay type: functional
# Details: read-out: Activity
row,Compound,growth at 1 µM
1,COc1cccc(NC(=O)c2sc3nc4c(cc3c2N)CN(Cc2ccccc2)CC4)c1,77%

# System: Malme-3M
# Assay: Growth inhibition of human Malme-3M cells assessed as cell growth at 100 uM incubated for 48 hrs by sulforhodamine B assay relative to control
# Assay type: functional
# Details: read-out: Activity
row,Compound,growth at 100 µM
1,COc1cccc(NC(=O)c2sc3nc4c(cc3c2N)CN(Cc2ccccc2)CC4)c1,-42%

# System: OVCAR-3
# Assay: Growth inhibition of human OVCAR-3 cells assessed as cell growth at 1 uM incubated for 48 hrs by sulforhodamine B assay relative to control
# Assay type: functional
# Details: read-out: Activity
row,Compound,growth at 1 µM
1,COc1cccc(NC(=O)c2sc3nc4c(cc3c2N)CN(Cc2ccccc2)CC4)c1,82%

# System: NCI-H226
# Assay: Growth inhibition of human NCI-H226 cells assessed as cell growth at 1 uM incubated for 48 hrs by sulforhodamine B assay relative to control
# Assay type: functional
# Details: read-out: Activity
row,Compound,growth at 1 µM
1,COc1cccc(NC(=O)c2sc3nc4c(cc3c2N)CN(Cc2ccccc2)CC4)c1,81%

# System: M14
# Assay: Growth inhibition of human M14 cells incubated for 48 hrs by sulforhodamine B assay
# Assay type: functional
# Details: not given
# Summary of the method: as §1
Compound,GI50,LC50 (concentration killing 50% of cells),TGI
COc1cccc(NC(=O)c2sc3nc4c(cc3c2N)CN(Cc2ccccc2)CC4)c1,12.7 µM,> 100 µM,86.8 µM

# System: NCI-H522
# Assay: Growth inhibition of human NCI-H522 cells assessed as cell growth at 0.1 uM incubated for 48 hrs by sulforhodamine B assay relative to control
# Assay type: functional
# Details: read-out: Activity
row,Compound,growth at 0.1 µM
1,COc1cccc(NC(=O)c2sc3nc4c(cc3c2N)CN(Cc2ccccc2)CC4)c1,95%

# System: UACC-62
# Assay: Growth inhibition of human UACC-62 cells assessed as cell growth at 0.1 uM incubated for 48 hrs by sulforhodamine B assay relative to control
# Assay type: functional
# Details: read-out: Activity
row,Compound,growth at 0.1 µM
1,COc1cccc(NC(=O)c2sc3nc4c(cc3c2N)CN(Cc2ccccc2)CC4)c1,89%

# System: SK-MEL-2
# Assay: Growth inhibition of human SK-MEL-2 cells assessed as cell growth at 0.01 uM incubated for 48 hrs by sulforhodamine B assay relative to control
# Assay type: functional
# Details: read-out: Activity
row,Compound,growth at 0.01 µM
1,COc1cccc(NC(=O)c2sc3nc4c(cc3c2N)CN(Cc2ccccc2)CC4)c1,106%
